This is an account of results in ChEMBL document CHEMBL2029204, “Latent hit series hidden in high-throughput screening data” (J Med Chem, 2012).

The subject of series [1] is Nucleic Acid. In words: Antagonist activity at ECMV genomic RNA internal ribosomal entry site in human HuH7 cells after 24 hrs by firefly luciferase reporter gene assay. As to conditions: Encephalomyocarditis virus; Huh-7. The format is functional, cell-based. In a few lines:
(§1)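 Cells carry a bicistronic construct (Neo translated cap-dependently, firefly luciferase under EMCV IRES) and are grown with Geneticin. After 24 h with or without compound, resazurin viability is read first, then cells are lysed and luciferase is quantified (Steady-Glo). Dose response uses eight concentrations from 0 to 10 μM in quadruplicate. Normalization: DMSO 0%, 500 μM benzalkonium chloride −100%. Values reported are AC50, absolute AC50 (activity at −50% for antagonists, 50% for agonists) and Amax (activity at highest concentration).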

Series [2] deals with Huh-7. In words: Cytotoxicity against human HuH7 cells after 24 hrs by resazurin reduction assay. In kind it is cell-based. The conditions noted are these: huh-7, 24 h. An outline of the steps: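 Same multiplexed wells as the luciferase readout: cells with the Neo/EMCV-IRES-Fluc construct under Geneticin, exposed to compound for 24 h, then viability is read by non-invasive resazurin reduction before lysis. Eight concentrations from 0 to 10 μM, in quadruplicate. Activity is normalized to DMSO (0%) and 500 μM benzalkonium chloride (−100%).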
(Resazurin is reduced to fluorescent resorufin, in cell work by metabolically active cells.)

The subject of series [3] is Nucleic Acid. In words: Antagonist activity at ECMV genomic RNA internal ribosomal entry site in human HuH7 cells after 24 hrs by firefly luciferase reporter gene assay relative to control. As to conditions: Encephalomyocarditis virus; Huh-7. In kind it is functional, cell-based. An outline of the steps:
as §1
(Reporter assays use an easily measured gene product as a stand-in for the process of interest.)

Series [4] concerns Nucleic Acid. In words: Agonist activity at ECMV genomic RNA internal ribosomal entry site in human HuH7 cells after 24 hrs by firefly luciferase reporter gene assay. The conditions noted are these: Encephalomyocarditis virus; Huh-7. In kind it is functional, cell-based. In a few lines: as §1
Series [5] relates to Nucleic Acid. As to the kind of experiment: Agonist activity at ECMV genomic RNA internal ribosomal entry site in human HuH7 cells assessed as activity measured at the highest concentration after 24 hrs by firefly luciferase reporter gene assay relative to control. The format is functional, cell-based. The conditions noted are these: Encephalomyocarditis virus; Huh-7. An outline of the steps:
as §1

Activity calls are given as the source filed them. The calls are words filed in the database; no cut-off is given here.

For the molecule `COc1ccccc1N1CCN(CC(O)COc2ccc(-c3cc(C#N)c(=O)[nH]c3C)cc2)CC1` (configuration not stated) [SATERINONE], the Activity is 5.46 µM in series [1], “Non-toxic” in series [2] and 172 in series [3].
As to `COCCn1c(NC(COC)c2ccc(OC)c(OC)c2)nc2c1c(=O)n(C)c(=O)n2C` (configuration not stated), the outcome in series [4] was inactive. The Activity result in series [2] is “Non-toxic”; in series [5] it was 0.53.
For `COc1ccc2[nH]c3c(c2c1)CCn1c-3nc2cc3sc4c(c3cc2c1=O)CCCC4`, in that order: “inactive”, “Non-toxic” and -7.44.
For `O=c1c2ccccc2nc2n1CCc1c-2[nH]c2ccccc12` [RUTAECARPINE], in that order: 27.6 µM, “Non-toxic” and 1030.
Turning to `COc1ccc(OCC(O)CN2CCN(c3ccccc3OC)CC2)c(C(C)(C)C)c1` (configuration not stated), the results for the Activity in series [1], in series [2] and in series [3] were 3.08 µM, “Non-toxic” and -42, respectively.
`COc1ccc2[nH]c3c(c2c1)CCn1c-3nc2cc3sc4c(c3cc2c1=O)CCCCCC4`: the results for the Activity in series [4], in series [2] and in series [5] were 2.16 µM, “Non-toxic” and 26.2, respectively.
On the same counts, the results for `COCCn1c(NC(CO)c2ccc(OC)c(OC)c2)nc2c1c(=O)n(C)c(=O)n2C` (configuration not stated) are 42.8 µM, “Non-toxic” and 346.
On the same counts, the results for `CCc1cc2cc3c(=O)n4c(nc3cc2s1)-c1[nH]c2ccc(OC)cc2c1CC4` are 0.35 µM, “Non-toxic” and 33.5.
`COc1ccccc1N1CCN(CC(O)COc2cccc3ccccc23)CC1` (configuration not stated) [NAFTOPIDIL]: the values for the Activity in series [1], in series [2] and in series [3] were 1.48 µM, “Non-toxic” and -34, respectively.
